# Assay results: ChEMBL document CHEMBL4177543, “Biseokeaniamides A, B, and C, Sterol O-Acyltransferase Inhibitors from an Okeania sp. Marine Cyanobacterium” (J Nat Prod, 2017)
# Active and inactive are the calls of the source. No cut-off for these calls is given here. Non-standard residues stand in square brackets, D forms with d. Residues, ends and D or L forms follow the SMILES beside them. *: point of attachment. NMeF = CN[C@@H](Cc1ccccc1)C(=O)O; NMeV = CN[C@H](C(=O)O)C(C)C; Butyryl = CCCC(=O)*; X1 = CN(Cc1nccs1)*
# Assays:
# [1] = tested on: HeLa; experiment: Growth inhibition of human HeLa cells incubated for 72 hrs by MTT assay; assay type: functional, cell-based
# How it was run: (§1)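 HeLa (DMEM) or HL60 (RPMI) cells, 10% heat-inactivated FBS, 37 °C, 5% CO2. HeLa seeded 2 × 10^4 cells/well and cultured overnight; HL60 seeded 1 × 10^5 cells/well. Exposed to a range of concentrations for 72 h; proliferation read by MTT; IC50 reported.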
# [2] = tested on: HL-60; experiment: Growth inhibition of human HL60 cells incubated for 72 hrs by MTT assay; assay type: functional, cell-based; conditions: HL-60, 72 h; how it was run: as §1
# [3] = biological target: T1, Sterol O-acyltransferase 1 (Chlorocebus aethiops, UniProt O77760); experiment: Inhibition of African green monkey SOAT1 expressed in CHO cells assessed as reduction in neutral lipid synthesis incubated for 6 hrs using [1-14C]oleic acid by thin-layer chromatography; assay type: cell-based
# T1 sequence (O77760 whole entry): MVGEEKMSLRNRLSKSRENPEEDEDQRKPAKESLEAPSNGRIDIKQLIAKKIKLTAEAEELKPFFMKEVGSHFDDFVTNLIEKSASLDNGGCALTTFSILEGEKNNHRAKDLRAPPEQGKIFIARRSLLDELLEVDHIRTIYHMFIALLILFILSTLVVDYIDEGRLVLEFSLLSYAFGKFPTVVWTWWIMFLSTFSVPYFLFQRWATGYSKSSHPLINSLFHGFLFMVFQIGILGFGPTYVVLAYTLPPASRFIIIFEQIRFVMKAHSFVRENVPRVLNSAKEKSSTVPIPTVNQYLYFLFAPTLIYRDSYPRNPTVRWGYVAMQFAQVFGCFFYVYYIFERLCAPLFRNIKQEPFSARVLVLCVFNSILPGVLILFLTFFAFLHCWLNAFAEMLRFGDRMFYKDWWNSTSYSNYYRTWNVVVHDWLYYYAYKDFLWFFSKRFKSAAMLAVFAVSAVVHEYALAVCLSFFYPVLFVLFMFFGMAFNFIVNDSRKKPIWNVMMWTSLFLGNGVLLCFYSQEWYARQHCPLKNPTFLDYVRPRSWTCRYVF
# How it was run: (§2)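 CHO cells stably expressing monkey SOAT1 or SOAT2 in Ham's F-12 with 10% FBS, plated 1.25 × 10^5 cells/well, recovered overnight, ≥80% confluent. Sample added from 0–1 mg/mL MeOH stocks together with [1-14C]oleic acid (1 nmol) for 6 h at 37 °C. Lipids Bligh–Dyer extracted and separated by TLC; [14C]cholesteryl ester quantified vs control. IC50 from duplicated experiments.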
# [4] = biological target: T2, Sterol O-acyltransferase 2 (Chlorocebus aethiops, UniProt O77759); experiment: Inhibition of African green monkey SOAT2 expressed in CHO cells assessed as reduction in neutral lipid synthesis incubated for 6 hrs using [1-14C]oleic acid by thin-layer chromatography; assay type: cell-based; how it was run: as §2
# T2 sequence (O77759 whole entry): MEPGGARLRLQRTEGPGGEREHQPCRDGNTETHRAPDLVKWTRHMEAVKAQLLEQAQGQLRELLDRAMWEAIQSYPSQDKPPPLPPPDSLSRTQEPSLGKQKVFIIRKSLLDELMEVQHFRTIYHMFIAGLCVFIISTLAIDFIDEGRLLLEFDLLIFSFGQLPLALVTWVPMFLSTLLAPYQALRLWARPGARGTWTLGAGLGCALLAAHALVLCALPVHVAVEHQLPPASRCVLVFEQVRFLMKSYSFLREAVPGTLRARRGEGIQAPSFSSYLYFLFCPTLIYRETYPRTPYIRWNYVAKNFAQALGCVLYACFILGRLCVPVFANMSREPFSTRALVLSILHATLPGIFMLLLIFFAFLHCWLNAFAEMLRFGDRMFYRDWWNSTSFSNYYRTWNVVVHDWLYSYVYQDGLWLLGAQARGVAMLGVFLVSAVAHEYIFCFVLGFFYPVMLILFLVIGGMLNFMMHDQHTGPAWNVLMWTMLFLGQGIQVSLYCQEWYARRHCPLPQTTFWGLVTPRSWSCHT
# [5] = biological target: T1, Sterol O-acyltransferase 1; experiment: Inhibition of African green monkey SOAT1 expressed in CHO cell microsomal fractions assessed as reduction in neutral lipid synthesis incubated for 5 mins using [1-14C]oleoyl-CoA by thin-layer chromatography
# [6] = biological target: T2, Sterol O-acyltransferase 2; experiment: Inhibition of African green monkey SOAT2 expressed in CHO cell microsomal fractions assessed as reduction in neutral lipid synthesis incubated for 5 mins using [1-14C]oleoyl-CoA by thin-layer chromatography
# [7] = tested on: HeLa; experiment: Induction of cell killing in human HeLa cells assessed as reduction in cell viability at 1 to 30 uM incubated for 48 hrs by trypan blue dye exclusion method; assay type: functional, cell-based
# How it was run: (§3)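 HeLa seeded 4 × 10^4 cells/well, cultured overnight, then preincubated 30 min with or without 50 μM Z-VAD-FMK. Compound added at various concentrations for 48 h. Cells stained with 0.8 mg/mL trypan blue; viability from counts of stained (dead) cells. Mean ± SD of quadruplicates.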
# [8] = tested on: HeLa; experiment: Induction of cell killing in human HeLa cells assessed as reduction in cell viability at 1 to 30 uM incubated for 48 hrs in presence of 50 uM Z-VAD-FMK by trypan blue dye exclusion method; assay type: functional, cell-based; how it was run: as §3
# [9] = tested on: HeLa; experiment: Induction of apoptosis in human HeLa cells assessed as induction of caspase-3 activation incubated for 24 hrs using Ac-DEVD-pNA as substrate by spectrophotometry; assay type: functional, cell-based
# How it was run: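 Exponentially growing HeLa, 2 × 10^6 cells per 60 mm dish, incubated 12 h at 37 °C, then treated 24 h. Cells washed in cold PBS, lysed by three freeze–thaw cycles plus 15 min on ice, and clarified at 15000g. Lysate incubated with Ac-DEVD-pNA, 37 °C, 4 h; p-nitroaniline read at 405 nm. Activity relative to 1% MeOH control; triplicates; tunicamycin positive control.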
IC50 [1] [µM],IC50 [2] [µM],IC50 [3] [µM],IC50 [4] [µM],IC50 [5] [µM],IC50 [6] [µM],Compound,Activity [7],Activity [8],Activity [9]
43,> 100,> 12,9.6,11,> 32,CCCC(=O)N[C@H](C(=O)N1CCC[C@H]1C(=O)N(C)[C@@H](Cc1ccccc1)C(=O)N[C@@H](CC(C)C)C(=O)N(C)[C@H](C(=O)N(C)Cc1nccs1)C(C)C)C(C)C (Butyryl-VP[NMeF]L[NMeV]-X1),,,
29,30,1.8,1.3,1.8,9.6,CCCC(=O)N(C)[C@H](C(=O)N1CCC[C@H]1C(=O)N(C)[C@@H](Cc1ccccc1)C(=O)N[C@@H](CC(C)C)C(=O)N(C)[C@H](C(=O)N(C)Cc1nccs1)C(C)C)C(C)C (Butyryl-[NMeV]P[NMeF]L[NMeV]-X1),,,
,,2.5,1.5,0.9,1.8,COc1c([C@H](CC(C)C)OC(C)=O)ccc2c1C(=O)OCc1cc(C)cc(O)c1O2,,,
4.5,19,6.9,2.5,6.8,9.9,CCCC(=O)N(C)[C@H](C(=O)N1CCC[C@H]1C(=O)N(C)[C@@H](Cc1ccccc1)C(=O)N[C@@H](CC(C)C)C(=O)N[C@H](C(=O)N(C)Cc1nccs1)C(C)C)C(C)C (Butyryl-[NMeV]P[NMeF]LV-X1),Active,inactive,Dose-dependent effect
